Measured values reported in ChEMBL document CHEMBL2163256, “6-(methylamino)hexane-1,2,3,4,5-pentanol 4-(((1S,2S)-1-hydroxy-2,3-dihydro-1H,1'H-[2,2-biinden]-2-yl)methyl)benzoate (PH46A): a novel small molecule with efficacy in murine models of colitis” (J Med Chem, 2012).
The source made the active and inactive calls. No cut-off for these calls is given here.

Columns and labels:
[1] = test system: Mus musculus; assay: Antiinflammatory activity against DSS-induced colitis BALB/c mouse model assessed as reduction in shortening of colon at 5 mg/kg, po qd for 7 days measured on day 7 relative to vehicle-treated control; format: functional; set-up: scale not given: the % may be the effect or the level left
In short: (§1)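 Female SPF BALB/c mice, 6−8 weeks old; colitis induced by 5% DSS in tap drinking water (renewed every second day) for 7 days. Daily oral dosing for 7 days as suspension/solution in 0.5% carboxymethyl cellulose/2% Tween 80. Daily body weight; DAI per mouse each day from weight loss, occult blood and stool consistency; colon length at autopsy. Mean ± SEM, n = 6−7.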

[2] = test system: Mus musculus; assay: Antiinflammatory activity against DSS-induced colitis BALB/c mouse model assessed as decrease in disease activity index at 5 mg/kg, po qd for 7 days measured on day 7 relative to vehicle-treated control; format: functional; set-up: scale not given: the % may be the effect or the level left; in short: as §1
[3] = test system: Mus musculus; assay: Antiinflammatory activity against DSS-induced colitis BALB/c mouse model assessed as reduction in IL1b level at 5 mg/kg, po qd for 7 days measured on day 7 relative to vehicle-treated control; format: functional, organism-based; set-up: dose 5 mg/kg
In short: (§2)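 DSS colitis in female BALB/c mice (5% DSS in drinking water, 7 days, daily oral dosing). At autopsy, colon remaining after histology sampling snap-frozen, stored at −20 °C, thawed, contents removed, chopped and homogenized; supernatant protein determined. IL1b, IL6 and TNFα in colon supernatant by sandwich ELISA, expressed as ng/mg. Mean ± SEM, n = 6−7.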

[4] = test system: Mus musculus; assay: Antiinflammatory activity against DSS-induced colitis BALB/c mouse model assessed as decrease in myeloperoxidative activity at 5 mg/kg, po qd for 7 days measured on day 7 relative to vehicle-treated control; format: functional; set-up: scale not given: the % may be the effect or the level left
In short: (§3)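 In the 7-day 5% DSS BALB/c colitis model with daily oral dosing, colon MPO was measured in homogenized snap-frozen colon supernatant (protein determined) by a standard method.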

[5] = test system: Mus musculus; assay: Antiinflammatory activity against DSS-induced colitis BALB/c mouse model assessed as prevention of body weigth loss at 5 mg/kg, po qd for 7 days measured on day 7 relative to vehicle-treated control; format: functional; in short: as §1
[6] = test system: Mus musculus; assay: Antiinflammatory activity against DSS-induced colitis BALB/c mouse model assessed as reduction in IL6 level at 5 mg/kg, po qd for 7 days measured on day 7 relative to vehicle-treated control; format: functional, organism-based; set-up: dose 5 mg/kg; in short: as §2
[7] = test system: Mus musculus; assay: Antiinflammatory activity against DSS-induced colitis BALB/c mouse model assessed as reduction in histological colon damage score at 5 mg/kg, po qd for 7 days measured on day 7 relative to vehicle-treated control; format: functional; set-up: scale not given: the % may be the effect or the level left
In short: (§4)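 After 7 days of 5% DSS with daily oral dosing, about 1 cm distal colon was fixed in 10% formaldehyde-saline, paraffin-embedded, cut into 5 μm serial sections and H&E-stained. Scoring covered cell infiltration (0−3) and extent of injury (0−3), done blinded by two independent observers.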

[8] = test system: Mus musculus; assay: Antiinflammatory activity against DSS-induced colitis BALB/c mouse model assessed as reduction in TNFalpha level at 5 mg/kg, po qd for 7 days measured on day 7 relative to vehicle-treated control; format: functional, organism-based; set-up: dose 5 mg/kg; in short: as §2
[9] = test system: Mus musculus; assay: Antiinflammatory activity against DSS-induced colitis BALB/c mouse model assessed as prevention of body weigth loss at 30 mg/kg, po qd for 7 days measured on day 7 relative to vehicle-treated control; format: functional; in short: as §1
[10] = test system: Mus musculus; assay: Antiinflammatory activity against DSS-induced colitis BALB/c mouse model assessed as decrease in disease activity index at 3 mg/kg, po qd for 7 days measured on day 7 relative to vehicle-treated control; format: functional; set-up: scale not given: the % may be the effect or the level left; in short: as §1
[11] = test system: Mus musculus; assay: Antiinflammatory activity against DSS-induced colitis BALB/c mouse model assessed as decrease in disease activity index at 10 mg/kg, po qd for 7 days measured on day 7 relative to vehicle-treated control; format: functional; set-up: scale not given: the % may be the effect or the level left; in short: as §1
[12] = test system: Mus musculus; assay: Antiinflammatory activity against DSS-induced colitis BALB/c mouse model assessed as decrease in myeloperoxidative activity at 30 mg/kg, po qd for 7 days measured on day 7 relative to vehicle-treated control; format: functional; set-up: scale not given: the % may be the effect or the level left; in short: as §3
[13] = test system: Mus musculus; assay: Antiinflammatory activity in IL-10 -/- BALB/c mouse assessed as decrease in serum SAA level at 300 mg/kg, po administered as divided dose 3 times a week for 9 weeks (reference value: 468.9 +/- 38.37 ug/ml); format: functional
In short: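 IL-10−/− BALB/c-background mice, bred SPF, treated from 6−8 weeks of age by oral gavage of 300 mg/kg/week in distilled water (vehicle), Mon/Wed/Fri, for 9 weeks. Weight, rectal bleeding and prolapse monitored. At 9 weeks serum SAA was measured by sandwich ELISA. Proximal colon (1 cm) was fixed, H&E-stained and scored blinded by two observers (maximum 4). n = 9 vehicle, 11 treated; Student's t test.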

[14] = test system: Mus musculus; assay: Antiinflammatory activity against DSS-induced colitis BALB/c mouse model assessed as reduction in shortening of colon at 30 mg/kg, po qd for 7 days measured on day 7 relative to vehicle-treated control; format: functional; set-up: scale not given: the % may be the effect or the level left; in short: as §1
[15] = test system: Mus musculus; assay: Antiinflammatory activity against DSS-induced colitis BALB/c mouse model assessed as decrease in disease activity index at 30 mg/kg, po qd for 7 days measured on day 7 relative to vehicle-treated control; format: functional; set-up: scale not given: the % may be the effect or the level left; in short: as §1
[16] = test system: Mus musculus; assay: Antiinflammatory activity against DSS-induced colitis BALB/c mouse model assessed as prevention of body weigth loss at 10 mg/kg, po qd for 7 days measured on day 7 relative to vehicle-treated control; format: functional; in short: as §1
[17] = test system: Mus musculus; assay: Antiinflammatory activity against DSS-induced colitis BALB/c mouse model assessed as reduction in histological colon damage score at 30 mg/kg, po qd for 7 days measured on day 7 relative to vehicle-treated control; format: functional; set-up: scale not given: the % may be the effect or the level left; in short: as §4
[18] = test system: Mus musculus; assay: Antiinflammatory activity against DSS-induced colitis BALB/c mouse model assessed as increase in colon lenght at 10 mg/kg, po qd for 7 days relative to vehicle-treated control; format: functional, organism-based; set-up: dose 10 mg/kg; in short: as §1
[19] = test system: Mus musculus; assay: Antiinflammatory activity against DSS-induced colitis BALB/c mouse model assessed as increase in colon lenght at 30 mg/kg, po qd for 7 days relative to vehicle-treated control; format: functional, organism-based; set-up: dose 30 mg/kg; in short: as §1
[20] = test system: Mus musculus; assay: Toxicity in DSS-induced colitis BALB/c mouse model assessed as overt reactions at 30 mg/kg, po qd for 7 days relative to vehicle-treated control; format: organism-based; set-up: dose 30 mg/kg, route oral; conditions: in vivo, 168 h
[21] = test system: Mus musculus; assay: Antiinflammatory activity against DSS-induced colitis BALB/c mouse model assessed as decrease in disease activity index at 30 mg/kg, po qd for 7 days relative to vehicle-treated control; format: functional, organism-based; set-up: dose 30 mg/kg; in short: as §1
[22] = test system: Mus musculus; assay: Antiinflammatory activity against DSS-induced colitis BALB/c mouse model assessed as decrease in disease activity index at 10 mg/kg, po qd for 7 days relative to vehicle-treated control; format: functional, organism-based; set-up: dose 10 mg/kg; in short: as §1

C[C@]12C=CC(=O)C=C1CC[C@@H]1[C@@H]2[C@@H](O)C[C@@]2(C)[C@H]1CC[C@]2(O)C(=O)CO [PREDNISOLONE]
Activity [1]: 39%
Activity [2]: 50%
Activity [3]: Active
Activity [4]: 54%
Activity [5]: 12.6%
Activity [6]: Active
Activity [7]: 26%
Activity [8]: Active

CNC[C@H](O)[C@@H](O)[C@H](O)[C@H](O)CO.O=C(O)c1ccc(C[C@@]2(C3=Cc4ccccc4C3)Cc3ccccc3[C@H]2O)cc1
Activity [9]: 6.2%
Activity [10]: 24%
Activity [11]: 54%
Activity [12]: 63%
Activity [13]: 342.7 µg/mL
Activity [14]: 76%
Activity [15]: 80%
Activity [16]: 12.8%
Activity [17]: >75%

O=C(O)c1ccc(C[C@]2(C3=Cc4ccccc4C3)Cc3ccccc3[C@H]2O)cc1
Activity [18]: inactive
Activity [19]: Active
Activity [20]: Non-toxic
Activity [21]: Active
Activity [22]: inactive
